Data taken from ChEMBL document CHEMBL4177769, “Highly Selective and Potent Ectonucleotide Pyrophosphatase-1 (NPP1) Inhibitors Based on Uridine 5'-Pα,α-Dithiophosphate Analogues” (J Med Chem, 2018).

Legend:
[1] = Drug level treated with UTP 5'-O-Palpha,alpha-dithiophosphate at 2 mM at pH 11.7 at room temperature after 25 days by 31P NMR method; format: physicochemical; conditions: pH 11.7, 600 h, 2000 µM
[2] = target: T1, Ectonucleoside triphosphate diphosphohydrolase 3 (Homo sapiens) (UniProt O75355); assay: Activation of human NTPDase3 using ATP as substrate preincubated for 3 mins followed by substrate addition measured after 10 mins by malachite green reagent-based assay relative to control
T1 sequence (whole entry): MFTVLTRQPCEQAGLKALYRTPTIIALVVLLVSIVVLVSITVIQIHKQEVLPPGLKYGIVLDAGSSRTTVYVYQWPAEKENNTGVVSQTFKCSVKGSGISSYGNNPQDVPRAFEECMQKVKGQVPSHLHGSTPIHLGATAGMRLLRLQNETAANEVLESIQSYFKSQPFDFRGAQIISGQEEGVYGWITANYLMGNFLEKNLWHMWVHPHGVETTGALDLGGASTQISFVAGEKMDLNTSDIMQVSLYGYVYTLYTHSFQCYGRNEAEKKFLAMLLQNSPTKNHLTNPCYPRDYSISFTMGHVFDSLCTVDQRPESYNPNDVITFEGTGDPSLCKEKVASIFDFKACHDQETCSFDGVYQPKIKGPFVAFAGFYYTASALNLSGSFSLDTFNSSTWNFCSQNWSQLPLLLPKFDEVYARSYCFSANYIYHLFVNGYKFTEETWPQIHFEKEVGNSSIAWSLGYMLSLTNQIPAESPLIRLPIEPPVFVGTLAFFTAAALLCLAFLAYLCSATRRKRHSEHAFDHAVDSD
How it was run: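 Compound at 100 μM, 3 min preincubation, 100 μM ATP, 10 min. Stopped with malachite green; Pi read at 630 nm. Blank with enzyme added after stop subtracted. Activity with ATP alone taken as 100%.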

Row | SMILES | Drug metabolism [1] | Activity [2] [%]
1 | O=c1ccn([C@@H]2O[C@H](COP(=S)(S)OP(=O)(O)O)[C@@H](O)[C@H]2O)c(=O)[nH]1 (some centres not stated) | Metabolite_Detected | 
2 | O=c1ccn([C@@H]2O[C@H](COP(=S)(S)OP(=O)(O)OP(=O)(O)O)[C@@H](O)[C@H]2O)c(=O)[nH]1 (some centres not stated) |  | 7 to 27
